Test results from ChEMBL document CHEMBL4373706, “Discovery of Inhibitors of Aurora/PLK Targets as Anticancer Agents” (J Med Chem, 2019).
Converted amounts (≈) assume the structure as drawn. The source made the active and inactive calls. The calls are words filed in the database; no cut-off is given here.

What was measured:
[1] = Half life in Sprague-Dawley rat at 10 mg/kg, iv administered […] by LC-MS/MS analysis; format: ADME, organism-based; conditions: in vivo
[2] = Solubility of the compound in DMSO; format: physicochemical
In short: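 Solubility of the compound measured at 25±0.2°C, separately in water and in DMSO; reported in µg/mL.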

[3] = Lipid/water partition coefficient, log D of the compound; format: physicochemical
HCT-116 [4] = assay: Inhibition of colony formation in human HCT116 cells at 10 uM incubated for 48 hrs followed by supplemented with fresh medium every 3 days for 2 weeks by crystal violet staining-based assay; format: functional, cell-based
[5] = molecular target: Cyclin-dependent kinase 6 (Homo sapiens, UniProt Q00534); assay: Binding affinity to wild-type human full-length CDK6 (M1 to A326 residues) expressed in mammalian expression system measured after 1 hr by kinomescan method; conditions: pooled result: one value given for 15 cell lines, strains, targets or settings
[6] = molecular target: Serine/threonine-protein kinase PLK1 (Homo sapiens, UniProt P53350); assay: Binding affinity to wild-type human partial length PLK1 (A33 to F325 residues) expressed in mammalian expression system measured after 1 hr by kinomescan method
In short: (§1)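 KINOMEscan competition binding assay. A 321-kinase panel was first screened at 10 μM compound, and binding affinities were then determined for Aurora and PLK family members.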

[7] = molecular target: Serine/threonine-protein kinase PLK2 (Homo sapiens, UniProt Q9NYY3); assay: Binding affinity to wild-type human partial length PLK2 (H58 to F354 residues) expressed in mammalian expression system measured after 1 hr by kinomescan method; in short: as §1
Aurora kinase A = molecular target: T1, Aurora kinase A (Homo sapiens, UniProt O14965); assay: Binding affinity to wild-type human partial length AURKA (E122 to K401 residues) expressed in mammalian expression system measured after 1 hr by Kinomescan method; in short: as §1
T1 sequence (O14965 whole entry): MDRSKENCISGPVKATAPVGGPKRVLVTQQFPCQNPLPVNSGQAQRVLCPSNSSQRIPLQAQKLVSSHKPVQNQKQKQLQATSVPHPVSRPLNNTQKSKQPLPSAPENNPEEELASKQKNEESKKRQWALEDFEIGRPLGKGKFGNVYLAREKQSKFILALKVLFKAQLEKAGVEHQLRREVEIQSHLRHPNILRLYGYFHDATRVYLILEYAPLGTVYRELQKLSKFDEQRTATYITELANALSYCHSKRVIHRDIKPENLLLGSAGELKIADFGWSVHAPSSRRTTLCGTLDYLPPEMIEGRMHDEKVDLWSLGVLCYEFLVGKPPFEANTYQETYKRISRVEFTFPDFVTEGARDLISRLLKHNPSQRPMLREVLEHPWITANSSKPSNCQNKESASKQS

Aurora kinase B = Aurora kinase B (Homo sapiens, UniProt Q96GD4); assay: Binding affinity to wild-type human partial length AURKB (D25 to A303 residues) expressed in mammalian expression system measured after 1 hr by Kinomescan method; in short: as §1
HCT-116 [8] = assay: Cell cycle arrest in human HCT116 cells assessed as accumulation at G2/M phase at 10 uM measured after 24 to 48 hrs by propidium iodide staining-based flow cytometry (reference value: 3.37%); format: functional
HCT-116 [9] = assay: Induction of apoptosis in human HCT116 cells assessed as apoptotic cell population at 10 uM measured after 48 hrs by Annexin V-FITC/propidium iodide staining-based flow cytometry (reference value: 5.9%); format: functional
HCT-116 [10] = assay: Induction of apoptosis in human HCT116 cells assessed as apoptotic cell population at 5 uM measured after 48 hrs by Annexin V-FITC/propidium iodide staining-based flow cytometry (reference value: 5.9%); format: functional
HCT-116 [11] = assay: Antiproliferative activity against human HCT116 cells measured after 48 hrs by MTT assay; format: functional, cell-based; conditions: HCT-116, 48 h
In short: (§2)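 Cells were exposed to a range of compound concentrations for 48 h. MTT reagent was then added and absorbance read at 490 nm. Viability was normalized to vehicle control set as 100%, from n = 3 independent experiments, and IC50 was taken from the dose–response curves.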

A549 = assay: Antiproliferative activity against human A549 cells measured after 48 hrs by MTT assay; format: functional, cell-based; conditions: A549, 48 h; in short: as §2
[12] = Cmax in Sprague-Dawley rat at 10 mg/kg, iv administered […] by LC-MS/MS analysis; format: ADME, organism-based; design: dose 10 mg/kg, route intravenous; conditions: in vivo
[13] = AUC (0 to infinity) in Sprague-Dawley rat at 10 mg/kg, iv administered […] by LC-MS/MS analysis; format: ADME, organism-based; design: dose 10 mg/kg, route intravenous, time infinity; conditions: in vivo
[14] = Toxicity in BALB/c mouse xenografted with human HCT116 cells assessed as change in body weight at 10 mg/kg, iv administered every 3 days for 24 days measured post-last dose; format: organism-based; conditions: in vivo
HCT-116 [15] = assay: Antitumor activity against human HCT116 cells xenografted in BALB/c mouse assessed as mean survival days at 5 mg/kg, iv administered every 3 days for 60 days (reference value: 25 day); format: functional

Chain of Aurora kinase B (Q96GD4 whole entry, the tested form may be a part): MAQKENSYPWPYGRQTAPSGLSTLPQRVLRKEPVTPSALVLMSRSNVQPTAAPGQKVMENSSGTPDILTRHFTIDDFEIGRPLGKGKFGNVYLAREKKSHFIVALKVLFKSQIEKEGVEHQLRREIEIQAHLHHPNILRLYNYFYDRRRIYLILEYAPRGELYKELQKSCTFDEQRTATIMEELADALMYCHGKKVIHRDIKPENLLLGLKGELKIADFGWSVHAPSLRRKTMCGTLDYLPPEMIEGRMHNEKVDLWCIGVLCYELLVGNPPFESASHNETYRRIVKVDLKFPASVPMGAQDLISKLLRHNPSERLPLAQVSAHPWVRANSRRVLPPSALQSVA
Chain of Serine/threonine-protein kinase PLK2 (Q9NYY3 whole entry, the tested form may be a part): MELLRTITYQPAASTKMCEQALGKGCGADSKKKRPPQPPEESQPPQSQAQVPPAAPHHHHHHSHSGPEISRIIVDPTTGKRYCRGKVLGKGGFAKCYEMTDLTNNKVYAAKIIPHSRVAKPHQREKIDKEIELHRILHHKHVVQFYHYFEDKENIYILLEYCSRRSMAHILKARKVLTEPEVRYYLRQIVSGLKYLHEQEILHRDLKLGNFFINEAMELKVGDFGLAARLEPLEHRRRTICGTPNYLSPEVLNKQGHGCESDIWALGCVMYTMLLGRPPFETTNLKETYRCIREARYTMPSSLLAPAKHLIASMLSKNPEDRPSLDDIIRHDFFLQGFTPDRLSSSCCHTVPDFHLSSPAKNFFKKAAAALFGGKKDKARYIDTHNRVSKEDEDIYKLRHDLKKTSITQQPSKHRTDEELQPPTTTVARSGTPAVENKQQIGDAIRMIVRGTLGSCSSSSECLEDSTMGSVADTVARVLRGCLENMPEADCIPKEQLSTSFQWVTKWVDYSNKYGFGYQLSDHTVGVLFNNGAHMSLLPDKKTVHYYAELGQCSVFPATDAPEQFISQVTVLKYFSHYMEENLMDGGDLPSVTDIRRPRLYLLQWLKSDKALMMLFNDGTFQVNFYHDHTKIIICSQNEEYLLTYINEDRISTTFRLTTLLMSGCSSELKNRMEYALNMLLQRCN
Chain of Serine/threonine-protein kinase PLK1 (P53350 whole entry, the tested form may be a part): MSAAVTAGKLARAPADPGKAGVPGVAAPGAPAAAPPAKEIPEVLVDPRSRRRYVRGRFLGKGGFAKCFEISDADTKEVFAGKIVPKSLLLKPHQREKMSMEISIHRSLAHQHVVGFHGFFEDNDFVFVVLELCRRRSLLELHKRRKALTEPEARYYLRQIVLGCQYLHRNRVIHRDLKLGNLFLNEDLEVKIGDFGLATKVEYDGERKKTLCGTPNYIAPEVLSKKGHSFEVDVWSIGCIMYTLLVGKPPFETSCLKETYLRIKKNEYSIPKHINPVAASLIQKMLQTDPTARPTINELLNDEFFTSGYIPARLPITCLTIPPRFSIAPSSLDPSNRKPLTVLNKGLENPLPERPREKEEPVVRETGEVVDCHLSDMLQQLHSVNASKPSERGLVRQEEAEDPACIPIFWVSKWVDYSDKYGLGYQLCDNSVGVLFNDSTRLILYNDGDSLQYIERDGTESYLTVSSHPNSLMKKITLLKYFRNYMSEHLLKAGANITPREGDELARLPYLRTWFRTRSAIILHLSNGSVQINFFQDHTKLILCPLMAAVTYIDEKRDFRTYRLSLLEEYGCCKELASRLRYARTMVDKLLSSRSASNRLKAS
Chain of Cyclin-dependent kinase 6 (Q00534 whole entry, the tested form may be a part): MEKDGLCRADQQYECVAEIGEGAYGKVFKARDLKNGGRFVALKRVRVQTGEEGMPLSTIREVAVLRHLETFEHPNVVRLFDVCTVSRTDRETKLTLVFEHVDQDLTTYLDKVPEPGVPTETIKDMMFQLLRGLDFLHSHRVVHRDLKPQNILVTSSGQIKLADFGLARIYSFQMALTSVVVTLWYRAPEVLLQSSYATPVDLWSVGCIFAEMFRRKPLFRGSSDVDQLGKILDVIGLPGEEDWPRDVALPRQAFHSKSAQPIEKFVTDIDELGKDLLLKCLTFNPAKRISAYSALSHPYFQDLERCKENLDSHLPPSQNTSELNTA

SMILES: O=C(Nc1ccc2cc(C(=O)Nc3nccs3)ccc2c1)c1ccc(Cl)c(Cl)c1
- half-life [1]: 16.2 h
- solubility [2]: 286 µg/mL (≈ 647 µM)
- logD [3]: 4.8
- inhibition (HCT-116 [4]): Active
- Kd [5]: 8.02 µM
- Kd [6]: 0.055 µM
- Kd [7]: 0.272 µM
- Kd (Aurora kinase A): 0.023 µM
- Kd (Aurora kinase B): 0.078 µM
- Activity (HCT-116 [8]): 29.66%
- Activity (HCT-116 [9]): 91.4%
- Activity (HCT-116 [10]): 61.7%
- IC50 (HCT-116 [11]): 0.4 µM
- IC50 (A549): 11.6 µM
- Cmax [12]: 78.5 µg/mL
- AUC [13]: 1260.761 µg·h/mL
- Activity [14]: Toxic
- MSD (HCT-116 [15]): 45 days
